# Shown are actives, neighbours in structure and some others; about 1.6% of the full set was active somewhere.
# FLuc stim CS – affects firefly luciferase, flagging false hits in luciferase stimulation screens. P08659. ATPlite luciferase biochemical, luminescence, 10 min; 0 = ATP-free wells, 1 = DMSO control. activation factor at 10 µM. 200,000 tested, under 10 active. AID 1027;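 active = luciferase activation factor, scaled between plate controls, of at least 2 with compound at 10 µM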
# Target sequence (P08659 whole entry, looked up): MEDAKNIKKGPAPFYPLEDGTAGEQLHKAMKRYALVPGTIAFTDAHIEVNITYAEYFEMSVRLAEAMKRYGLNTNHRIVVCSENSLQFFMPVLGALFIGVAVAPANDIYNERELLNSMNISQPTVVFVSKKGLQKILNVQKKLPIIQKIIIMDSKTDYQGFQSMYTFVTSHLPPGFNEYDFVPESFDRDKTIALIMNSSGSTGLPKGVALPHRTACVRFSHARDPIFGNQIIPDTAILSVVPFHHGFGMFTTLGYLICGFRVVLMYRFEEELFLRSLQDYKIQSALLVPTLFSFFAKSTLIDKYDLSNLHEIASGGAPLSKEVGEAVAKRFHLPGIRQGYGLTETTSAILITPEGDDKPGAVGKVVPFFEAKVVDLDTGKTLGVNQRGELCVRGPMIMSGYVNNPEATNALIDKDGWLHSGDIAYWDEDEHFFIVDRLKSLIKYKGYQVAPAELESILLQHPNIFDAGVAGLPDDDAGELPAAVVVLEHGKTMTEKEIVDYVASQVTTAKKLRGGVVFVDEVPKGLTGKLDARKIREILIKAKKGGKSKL
#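 Assay system: Luciferase/luciferin detection reagent, cell-free biochemical luciferase assay / Read-out: luciferase activation / Benchmarks: No-ATP low control, compound-free enzyme-plus-ATP high control / Medium: PBS buffer for ATP / Detection: luminescence measurement of luciferase light output / Schedule: 10 min at ambient temperature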
# TRAIL sens C8 – caspase-8 TRAIL sensitization. hit rate 1% among 360,000. inhibition (viability loss, TRAIL sensitization), % at 10 µM. NB7+C8 cells + TRAIL, ATPlite viability luminescence;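 active = compounds causing at least 50% loss of cell viability in the single-dose screen, relative to plate controls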
# FLuc inh counter – inhibits firefly luciferase, flagging false hits in luciferase inhibition screens | P08659 | inhibition, % at 10 µM | hit rate 1.5% among 200,000 | ATPLite firefly luciferase biochemical luminescence, 10 min;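 active = inhibition above about 50% when tested at 10 µM, limit read from the data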
# PPC-1+TRAIL kill – kills PPC-1 cancer cells in the presence of TRAIL; PPC-1 cells + TRAIL, ATPLite viability luminescence; cell killing (% activity), % at 4 µM or 5 µM; hit rate 0.41% among 220,000;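 active = cell killing above 50% in the first pass at 4 µM, then a duplicate retest at 5 µM averaging 50% or more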;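 note: plate controls were cells with TRAIL plus DMSO for no effect and medium-only wells lacking cells for full effect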
# Numbers without * were called inactive; . = no result given.
SMILES,FLuc stim CS,TRAIL sens C8,FLuc inh counter,PPC-1+TRAIL kill
COc1ccccc1N(CC(=O)N/N=C/c1c(O)ccc2ccccc12)S(C)(=O)=O,1,52*,-3,36
COc1ccc2c(c1)CC/C2=N\OC(=O)c1ccccc1OC,0.3,2,72*,22
O=C(Nc1ccc2c(c1)OCCO2)c1ccc(Br)s1,0.1,74*,86*,60*
CCOc1cc(/C=N/Nc2nncc(-c3ccccc3)n2)ccc1O,0.9,-2,8,-4
C=CCc1c(C)[nH]c2c(OC)cccc2c1=S,1,-5,0,-18
Cc1ccc(OCC(=O)NC2=NCCS2)cc1,0.7,7,34,6
O=C(c1cc(-c2ccc3c(c2)OCO3)on1)N1CCOCC1,0.3,42,70*,24
Oc1c(N=Nc2nn[nH]n2)ccc2ccccc12,.,45,.,.
COc1cccc(NC(=O)CN(C)C(=O)c2c(C)noc2C)c1,.,1,.,.
COc1ccc(C(=O)Nc2ccc([N+](=O)[O-])cn2)c(OC)c1,0.5,53*,45,17
O=C(ONC(=O)C1CCCCC1C(=O)NOC(=O)c1ccccc1)c1ccccc1 (configuration not stated),.,-19,.,.
O=C1c2ccccc2NC(c2ccc3c(c2)OCCO3)N1c1ccc2c(c1)OCCO2 (configuration not stated),0.8,64*,18,42
N/C(=N/OC(=O)c1ccccc1Cl)c1nonc1N,0.5,6,52*,9
O=C(Cc1csc(NC(=O)c2ccccc2)n1)NO,1,11,-2,11
CC1CCN(c2ccc(-c3cccs3)nn2)CC1,.,97*,.,.
Cc1cccc(Cn2ncc(Cl)c(Cl)c2=O)c1,1.1,54*,-10,10
CC[C@]12c3[nH]c4ccc(Cl)cc4c3CCN1C(=O)[C@@H](CC(=O)NCc1cccc(C(F)(F)F)c1)C[C@@H]2C(=O)N1CCN(C(=O)c2ccco2)CC1,.,61*,.,.
CCn1nc(C)cc1C(=O)NC1CCCc2c1cnn2-c1cc(F)cc(F)c1 (configuration not stated),.,18,.,.
CN(C)S(=O)(=O)c1cccc(CSCc2cccc(S(=O)(=O)N(C)C)c2)c1,.,11,.,.
Cc1ccc(C(=O)Sc2cccccc2=O)cc1,.,61*,.,.
O=C(/C=C\Nc1ccc(Br)cc1)c1cccnc1,0.2,66*,84*,47
Cc1ccc(-c2cc(C(=O)N/N=C/c3c(C)nn(-c4ccccc4)c3C)n[nH]2)s1,1,-23,2,11
CCOC(OCC)c1cc2ccccc2cn1,.,-8,.,.
O=C(OCC(=O)N1CCC(Cc2ccccc2)CC1)c1cc(Br)ccc1O,.,0,.,.
O=C(CN(c1cccc([N+](=O)[O-])c1)S(=O)(=O)c1ccccc1)NCc1cccnc1,.,-20,.,.
SMILES,FLuc stim CS,TRAIL sens C8,FLuc inh counter,PPC-1+TRAIL kill
COc1ccccc1C(C)NC(=O)CCNC(=O)c1ccc(Cl)cc1 (configuration not stated),.,-1,.,.
Cn1ccc2ccc(C3=CC(=O)C[C@H](c4ccc(F)cc4)C3)cc21,.,-7,.,.
C=C1CC(COc2ccc3c(C)c(Cl)c(=O)oc3c2)(c2ccccc2)OC1=O (configuration not stated),.,90*,.,.
O=C(N/N=C/c1ccc(F)cc1)c1ccccc1,0.2,32,75*,37
CN(C(=O)c1cc(COc2ccc(F)c(F)c2)on1)C1CCOC1 (configuration not stated),.,15,.,.
CCCCC[C@H](C)N1C[C@H](COCc2ccccc2)Oc2cc(N3CC[C@@H](N(C)C)C3)ccc2S1(=O)=O,.,28,.,.
CC(CNS(=O)(=O)c1ccc2c(c1)NC(=O)CCS2)c1ccccc1 (configuration not stated),.,14,.,.
CC(C)(C)OC(=O)NCc1ccc(NC(=O)c2nc[nH]c2C(=O)NCCCCNC(=O)c2[nH]cnc2C(=O)Nc2ccc(CNC(=O)OC(C)(C)C)cc2)cc1,.,84*,.,.
N/C(=N\N=C\c1ccc(O)cc1)c1nonc1N,0.5,18,51*,6
CCN(CC)c1ccc(NC(=O)COC(=O)COc2ccccc2[N+](=O)[O-])cc1,1,-6,-1,0
CCCCc1ccc(NC(=S)N2CCCC2)cc1,.,6,.,.
CN(CC(=O)Nc1ccc(F)cc1[N+](=O)[O-])C1CCS(=O)(=O)C1 (configuration not stated),.,3,.,.
O=C(NCc1ccc(Br)cc1)OC1CC2CC1[C@H]1CCCCN1C2=O (some centres not stated),.,2,.,.
O=C(c1ccccc1)c1nnc(-c2ccccc2F)o1,0.2,-6,78*,3
CCc1ccc(-c2cc(C)no2)cc1S(=O)(=O)N1CCCN(Cc2ccc(F)cc2)C1,.,13,.,.
CC(C)c1nnc(NC(=O)c2ccc3ccccc3c2)s1,.,10,.,.
CCOc1ccccc1C(=O)Nc1ccc(S(=O)(=O)Nc2nccc(C)n2)cc1,.,-1,.,.
C[C@@H]1CN([C@H](C)CO)S(=O)(=O)c2ccc(Br)cc2O[C@H]1CN(C)C(=O)Nc1ccccc1,.,-24,.,.
NS(=O)(=O)c1ccc(CCNC(=O)c2cc(-c3ccc(Br)cc3)nc3ccccc23)cc1,1,5,4,27
CC(=O)Oc1cccc(/C=c2\sc3nc(-c4ccco4)nn3c2=O)c1,0.1,-3,89*,8
COc1ccc(N(C(=O)CCl)C(C(=O)NCCc2ccccc2)c2cccs2)cc1Cl (configuration not stated),1,95*,1,89*
Cc1c(Cl)cccc1NC(=O)CCN1CCC(C(N)=O)CC1,.,-5,.,.
O=C(NCc1cc(Cl)cc(Cl)c1)c1csc(COCCO)n1,.,-3,.,.
CN(C)c1ncnc2c1ccn2C1OC(CO)C(O)C1O (configuration not stated),.,78*,.,.
Cc1sc(=NC(=O)c2ccco2)n(C)c1-c1ccc(F)cc1,0.2,60*,80*,34
SMILES,FLuc stim CS,TRAIL sens C8,FLuc inh counter,PPC-1+TRAIL kill
COc1ccc2nc3cc(Cl)ccc3c(Nc3cc(CN4CCCC4)c(O)c(CN4CCCC4)c3)c2n1,.,79*,.,.
CCC(C)c1ccc(NC(=O)COC(=O)c2nc3nccc(C)n3n2)cc1 (configuration not stated),1,-3,3,-5
Cc1ccccc1-c1nc2sc3c(c2c(=O)n1N)CCCC3,0.9,54*,6,-2
Cc1ccc(C)c(C(=O)Cn2ncc(Cl)c(Cl)c2=O)c1,1,97*,-4,26
Cc1ccc(S(=O)(=O)N(C)C[C@H]2OCc3cn(nn3)CCCC(=O)N([C@H](C)CO)C[C@@H]2C)cc1,.,-4,.,.
Cc1cccc(N2CCN(S(=O)(=O)c3ccc4c(c3)NC(=O)C(C)S4)CC2)c1C (configuration not stated),.,54*,.,.
C=Cc1ccc(Cn2c(C)c(C(=O)NCc3ccc(Cl)c(Cl)c3)sc2=O)cc1,.,54*,.,.
COc1c(/C=N/NC(=O)c2ccccc2O)c(CCN(C)C(C)=O)cc2c1OCO2,0.2,-1,85*,18
CCOC(=O)c1ccc2nc(NC(=O)c3ccco3)sc2c1,0.5,27,51*,12
N#C/C(=C\c1cccc(NC(=O)c2ccccc2Cl)c1)C(=O)NCCc1ccccc1,1,25,-2,-1

# Compound activity (PubChem BioAssay)
